The text below walks through data of ChEMBL document CHEMBL3813688, “Synthesis, antitumor activity and mechanism of action of novel 1,3-thiazole derivatives containing hydrazide-hydrazone and carboxamide moiety” (Bioorg Med Chem Lett, 2016).

Test [1] has as its system HepG2. As to the kind of experiment: Induction of apoptosis in human HepG2 cells assessed as necrotic cells at 1.1 ug/ml after 24 to 48 hrs by Annexin V-FITC/propidium iodide staining based flow cytometry (reference value: 1.8 %). In kind it is functional.
The next test deals with MCF7. As to the kind of experiment: Cytotoxicity against human MCF7 cells assessed as cell growth inhibition after 72 hrs by MTT assay. Format: functional, cell-based. The settings on record: MCF7, 72 h. Put shortly: (§1)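 MTT growth assay in human cancer lines (MCF-7, HepG2, BGC-823, HeLa, A549), 72 h after treatment; 5-fluorouracil as reference. IC50 (μg/mL) taken as concentration giving 50% growth inhibition versus untreated control.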
In general terms: Tetrazolium dyes change colour on reduction, which living cells bring about.

The test system of test [2] is HepG2. Kind of test: Cell cycle arrest in human HepG2 cells assessed as accumulation at sub-G1 phase at 1.1 ug/ml after 48 hrs by propidium iodide staining based flow cytometry relative to control. Format: functional.
Test [3] has as its system HepG2. As to the kind of experiment: Induction of apoptosis in human HepG2 cells assessed as early apoptotic cells at 1.1 ug/ml after 24 to 48 hrs by Annexin V-FITC/propidium iodide staining based flow cytometry (reference value: 2.5 %). In kind it is functional. (In general: Flow cytometry measures light scatter and fluorescence of single cells or particles in a stream.)

Test [4] has as its system HepG2. Kind of test: Induction of apoptosis in human HepG2 cells assessed as viable cells at 1.1 ug/ml after 24 to 48 hrs by Annexin V-FITC/propidium iodide staining based flow cytometry (reference value: 95.6 %). The settings on record: read-out: Activity. Format: functional.
The test system of test [5] is HepG2. As to the kind of experiment: Cell cycle arrest in human HepG2 cells assessed as accumulation at S phase after 48 hrs by propidium iodide staining based flow cytometry. Format: functional.
In test [6] the test system is HepG2. As to the kind of experiment: Cytotoxicity against human HepG2 cells assessed as cell growth inhibition at 20 ug/ml after 72 hrs by MTT assay. In kind it is functional. As to conditions: HepG2, 72 h, read-out: GI.
For test [7], the system named is HepG2. Kind of test: Cell cycle arrest in human HepG2 cells assessed as accumulation at S phase at 1.1 ug/ml after 48 hrs by propidium iodide staining based flow cytometry (reference value: 35.42 %). In kind it is functional.
Test [8] concerns HepG2. Kind of test: Induction of apoptosis in human HepG2 cells assessed as viable cells at 0.55 ug/ml after 24 to 48 hrs by Annexin V-FITC/propidium iodide staining based flow cytometry (reference value: 95.6 %). As to conditions: read-out: Activity. Format: functional.
Test [9] deals with HepG2. As to the kind of experiment: Induction of apoptosis in human HepG2 cells assessed as necrotic cells at 0.55 ug/ml after 24 to 48 hrs by Annexin V-FITC/propidium iodide staining based flow cytometry (reference value: 1.8 %). In kind it is functional.
The test system of test [10] is HepG2. Kind of test: Induction of apoptosis in human HepG2 cells assessed as late apoptotic cells at 1.1 ug/ml after 24 to 48 hrs by Annexin V-FITC/propidium iodide staining based flow cytometry (reference value: 0.1 %). In kind it is functional.
The test system of the next test is A549. As to the kind of experiment: Cytotoxicity against human A549 cells assessed as cell growth inhibition after 72 hrs by MTT assay. In kind it is functional, cell-based. As to conditions: A549, 72 h. The essentials: as §1
In the next test the test system is HeLa. Kind of test: Cytotoxicity against human HeLa cells assessed as cell growth inhibition after 72 hrs by MTT assay. Format: functional, cell-based. Put shortly:
as §1

Test [11] can be described thus: Cytotoxicity against human HL7702 cells assessed as cell growth inhibition after 72 hrs by MTT assay. In kind it is cell-based. As to conditions: L02, 72 h.
The subject of test [12] is HepG2. Kind of test: Cell cycle arrest in human HepG2 cells assessed as accumulation at G2 phase at 1.1 ug/ml after 48 hrs by propidium iodide staining based flow cytometry (reference value: 6.89 %). Format: functional.
Test [13] relates to HepG2. As to the kind of experiment: Cell cycle arrest in human HepG2 cells assessed as accumulation at G1 phase at 0.55 ug/ml after 48 hrs by propidium iodide staining based flow cytometry (reference value: 57.68 %). In kind it is functional.
The nature of test [14]: Cytotoxicity against human BCG823 cells assessed as cell growth inhibition after 72 hrs by MTT assay. In kind it is functional, cell-based. As to conditions: BCG823, 72 h. The essentials:
as §1

Test [15] concerns HepG2. As to the kind of experiment: Cell cycle arrest in human HepG2 cells assessed as accumulation at sub-G1 phase at 0.55 ug/ml after 48 hrs by propidium iodide staining based flow cytometry relative to control. In kind it is functional.
Test [16] has as its system HepG2. Kind of test: Cytotoxicity against human HepG2 cells assessed as cell growth inhibition after 72 hrs by MTT assay. In kind it is functional, cell-based. The settings on record: HepG2, 72 h. Put shortly:
as §1

Test [17] deals with HepG2. As to the kind of experiment: Induction of apoptosis in human HepG2 cells assessed as late apoptotic cells at 0.55 ug/ml after 24 to 48 hrs by Annexin V-FITC/propidium iodide staining based flow cytometry (reference value: 0.1 %). In kind it is functional.
Test [18] has as its system HepG2. Kind of test: Induction of apoptosis in human HepG2 cells assessed as early apoptotic cells at 0.55 ug/ml after 24 to 48 hrs by Annexin V-FITC/propidium iodide staining based flow cytometry (reference value: 2.5 %). In kind it is functional.
Test [19] has as its system HepG2. Kind of test: Cell cycle arrest in human HepG2 cells assessed as accumulation at G2 phase at 0.55 ug/ml after 48 hrs by propidium iodide staining based flow cytometry (reference value: 6.89 %). In kind it is functional.
Test [20] deals with HepG2. Kind of test: Cell cycle arrest in human HepG2 cells assessed as accumulation at G1 phase at 1.1 ug/ml after 48 hrs by propidium iodide staining based flow cytometry (reference value: 57.68 %). In kind it is functional.
Test [21] relates to HepG2. Kind of test: Cell cycle arrest in human HepG2 cells assessed as accumulation at S phase at 0.55 ug/ml after 48 hrs by propidium iodide staining based flow cytometry (reference value: 35.42 %). Format: functional.
Test [22] deals with HepG2. Kind of test: Induction of apoptosis in human HepG2 cells assessed as early apoptotic cells at 1.82 ug/ml after 24 to 48 hrs by Annexin V-FITC/propidium iodide staining based flow cytometry (reference value: 2.5 %). Format: functional.
In test [23] the test system is HepG2. Kind of test: Induction of apoptosis in human HepG2 cells assessed as viable cells at 1.82 ug/ml after 24 to 48 hrs by Annexin V-FITC/propidium iodide staining based flow cytometry (reference value: 95.6 %). Format: functional. The settings on record: read-out: Activity.
For test [24], the system named is HepG2. As to the kind of experiment: Induction of apoptosis in human HepG2 cells assessed as late apoptotic cells at 3.64 ug/ml after 24 to 48 hrs by Annexin V-FITC/propidium iodide staining based flow cytometry (reference value: 0.1 %). In kind it is functional.
Test [25] concerns HepG2. As to the kind of experiment: Induction of apoptosis in human HepG2 cells assessed as early apoptotic cells at 3.64 ug/ml after 24 to 48 hrs by Annexin V-FITC/propidium iodide staining based flow cytometry (reference value: 2.5 %). In kind it is functional.
Test [26] concerns HepG2. Kind of test: Induction of apoptosis in human HepG2 cells assessed as viable cells at 3.64 ug/ml after 24 to 48 hrs by Annexin V-FITC/propidium iodide staining based flow cytometry (reference value: 95.6 %). Format: functional. The settings on record: read-out: Activity.
In test [27] the test system is HepG2. As to the kind of experiment: Induction of apoptosis in human HepG2 cells assessed as necrotic cells at 3.64 ug/ml after 24 to 48 hrs by Annexin V-FITC/propidium iodide staining based flow cytometry (reference value: 1.8 %). In kind it is functional.
The test system of test [28] is HepG2. As to the kind of experiment: Induction of apoptosis in human HepG2 cells assessed as necrotic cells at 1.82 ug/ml after 24 to 48 hrs by Annexin V-FITC/propidium iodide staining based flow cytometry (reference value: 1.8 %). Format: functional.
The test system of test [29] is HepG2. Kind of test: Induction of apoptosis in human HepG2 cells assessed as late apoptotic cells at 1.82 ug/ml after 24 to 48 hrs by Annexin V-FITC/propidium iodide staining based flow cytometry (reference value: 0.1 %). In kind it is functional.

Values after ≈ are worked out from the molar mass of the structure shown.

A word on the IC50: it is the concentration at which inhibition is half-maximal. Turning to `Cc1nc(N(C)C(=O)NC(=O)c2c(F)cccc2F)sc1C(=O)N/N=C/c1ccccc1C(F)(F)F`, the Activity is 2.3% in the test on HepG2 [1]; 66.72% with HepG2 [2]; 16.5% in the test with HepG2 [3]; “Dose-dependent effect” in the test on HepG2 [5]; 88.17% in the test on HepG2 [7]; 1.4% with HepG2 [9]. The Activity came to 0.3% in the test on HepG2 [10]; 0% with HepG2 [12]; 41.02% in the test on HepG2 [13]; 34.5% in the test on HepG2 [15]; 0.4% in the test with HepG2 [17]; 7% in the test on HepG2 [18]. In addition, the Activity was found to be 2.11% with HepG2 [19], 11.83% in the test with HepG2 [20] and 56.87% in the test on HepG2 [21]. Moreover, the IC50 in the test with MCF7 came to 7.34 µg/mL (≈ 14 µM); in the test on A549, 5.43 µg/mL (≈ 10.3 µM); in the test with HeLa, 6.51 µg/mL (≈ 12.4 µM); in test [11], 9.43 µg/mL (≈ 17.9 µM); in test [14], 7.88 µg/mL (≈ 15 µM); in the test on HepG2 [16], 1.11 µg/mL (≈ 2.11 µM). The viability at 1.1 µg/mL with HepG2 [4] worked out at 80.9%. For the same compound, the inhibition of growth at 20 µg/mL with HepG2 [6] turned out to be 90%. Moreover, the viability at 0.55 µg/mL in the test with HepG2 [8] was determined as 91.2%.
On to `CN(C(=O)NC(=O)c1ccc(C(F)(F)F)cc1)c1nc(C(F)(F)F)c(C(=O)N/N=C/c2ccccc2C(F)(F)F)s1`, for which the IC50 was 2.21 µg/mL (≈ 3.61 µM) in the test with MCF7; 6.68 µg/mL (≈ 10.9 µM) in the test on A549; 3.76 µg/mL (≈ 6.15 µM) with HeLa; 12.4 µg/mL (≈ 20.3 µM) in [11]; 2.53 µg/mL (≈ 4.14 µM) in [14]; 3.64 µg/mL (≈ 5.95 µM) with HepG2 [16]. The Activity with HepG2 [22] turned out to be 7.8%; in the test with HepG2 [24] it was 0.3%; in the test on HepG2 [25] it was 18.6%; with HepG2 [27] it was 3.2%; in the test on HepG2 [28] it was 0.3%; with HepG2 [29], 0.4%. The viability at 1.82 µg/mL with HepG2 [23] amounted to 91.5%. Moreover, the viability at 3.64 µg/mL in the test with HepG2 [26] was found to be 77.9%.
